Measurements as given in ChEMBL document CHEMBL4308858 (Eur J Med Chem, 2018).
Calls of active or inactive are those of the source. The calls are words filed in the database; no cut-off is given here.

Tests used:
[1] = target: T1, Anoctamin-1 (Homo sapiens, UniProt Q5XXA6); assay: Inhibition of YFP-fused ANO1 (unknown origin) expressed in FRT cells after 20 mins by fluorescence quenching method; assay type: cell-based
T1 sequence (Q5XXA6 whole entry): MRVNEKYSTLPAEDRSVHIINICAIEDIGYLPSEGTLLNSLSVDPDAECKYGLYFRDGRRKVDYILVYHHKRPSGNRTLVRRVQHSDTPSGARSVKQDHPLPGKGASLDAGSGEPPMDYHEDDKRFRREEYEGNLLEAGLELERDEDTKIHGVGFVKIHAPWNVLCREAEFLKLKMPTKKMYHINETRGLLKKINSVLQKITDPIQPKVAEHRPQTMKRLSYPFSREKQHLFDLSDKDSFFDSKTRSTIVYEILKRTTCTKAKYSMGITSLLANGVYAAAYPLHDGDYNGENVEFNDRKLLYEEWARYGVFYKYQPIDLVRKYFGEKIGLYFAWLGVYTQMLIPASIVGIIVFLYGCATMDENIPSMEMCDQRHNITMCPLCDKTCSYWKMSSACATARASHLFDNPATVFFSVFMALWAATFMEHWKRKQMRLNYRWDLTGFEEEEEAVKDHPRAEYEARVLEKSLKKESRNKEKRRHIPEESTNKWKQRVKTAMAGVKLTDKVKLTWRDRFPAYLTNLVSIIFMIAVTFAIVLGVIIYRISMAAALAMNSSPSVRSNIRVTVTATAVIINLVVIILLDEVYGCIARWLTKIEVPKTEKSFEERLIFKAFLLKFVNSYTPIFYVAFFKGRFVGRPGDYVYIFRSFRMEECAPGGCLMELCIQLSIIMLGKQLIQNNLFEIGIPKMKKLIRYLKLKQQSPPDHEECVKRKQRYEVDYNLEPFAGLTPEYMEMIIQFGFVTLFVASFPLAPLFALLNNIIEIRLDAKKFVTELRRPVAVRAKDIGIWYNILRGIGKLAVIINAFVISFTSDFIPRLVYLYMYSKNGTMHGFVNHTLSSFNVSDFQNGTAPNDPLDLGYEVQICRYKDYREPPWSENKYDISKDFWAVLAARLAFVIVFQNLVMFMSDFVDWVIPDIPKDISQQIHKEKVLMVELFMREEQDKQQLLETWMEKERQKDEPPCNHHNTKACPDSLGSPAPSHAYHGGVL

[2] = target: T2, Anoctamin-2 (Homo sapiens, UniProt Q9NQ90); assay: Inhibition of YFP-fused ANO2 (unknown origin) expressed in FRT cells after 20 mins by fluorescence quenching method; assay type: cell-based
T2 sequence (Q9NQ90 whole entry): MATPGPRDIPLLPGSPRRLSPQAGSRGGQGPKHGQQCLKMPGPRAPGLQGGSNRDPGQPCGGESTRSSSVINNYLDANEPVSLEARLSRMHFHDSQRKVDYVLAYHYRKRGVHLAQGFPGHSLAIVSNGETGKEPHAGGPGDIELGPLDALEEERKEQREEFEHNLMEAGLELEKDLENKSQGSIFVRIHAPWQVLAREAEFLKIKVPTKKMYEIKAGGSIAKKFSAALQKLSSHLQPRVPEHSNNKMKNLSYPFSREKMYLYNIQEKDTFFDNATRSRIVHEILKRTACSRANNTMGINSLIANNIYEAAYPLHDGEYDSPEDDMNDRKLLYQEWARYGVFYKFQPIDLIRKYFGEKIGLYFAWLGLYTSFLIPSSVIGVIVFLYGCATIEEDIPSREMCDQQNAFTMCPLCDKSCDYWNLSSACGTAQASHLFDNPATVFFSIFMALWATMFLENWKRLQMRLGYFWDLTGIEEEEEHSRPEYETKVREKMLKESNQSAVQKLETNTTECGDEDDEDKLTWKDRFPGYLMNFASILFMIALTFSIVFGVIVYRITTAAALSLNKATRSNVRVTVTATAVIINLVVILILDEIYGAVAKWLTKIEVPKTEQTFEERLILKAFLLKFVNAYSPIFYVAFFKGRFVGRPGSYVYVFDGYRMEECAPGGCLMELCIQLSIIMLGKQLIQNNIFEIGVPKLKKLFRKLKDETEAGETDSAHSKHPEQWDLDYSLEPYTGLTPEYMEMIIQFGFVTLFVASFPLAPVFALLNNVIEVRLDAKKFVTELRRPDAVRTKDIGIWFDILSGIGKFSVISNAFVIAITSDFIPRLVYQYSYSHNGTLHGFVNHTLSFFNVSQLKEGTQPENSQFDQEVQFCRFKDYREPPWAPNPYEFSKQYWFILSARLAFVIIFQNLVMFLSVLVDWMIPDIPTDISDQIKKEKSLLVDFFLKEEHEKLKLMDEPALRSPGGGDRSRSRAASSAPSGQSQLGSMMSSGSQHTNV

[3] = target: T3, ANO2 (Anoctamin-2) (Homo sapiens, UniProt Q9NQ90); assay: Inhibition of YFP-fused ANO2 (unknown origin) expressed in FRT cells after 20 mins by fluorescence quenching method relative to untreated control; assay type: cell-based; set-up: concentration or dose not given beside the values; conditions: FRT cells expressing YFP-fused ANO2
T3 sequence (Q9NQ90 whole entry): T2 sequence (Q9NQ90 whole entry)
Procedure, shortened: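 FRT cells stably co-expressing YFP-H148Q/I152L/F46L and ANO1 or ANO2, seeded 2×10^4 per well and grown 48 h. After PBS washes, compound given for 20 min. At 2 s, 70 mM I⁻ solution containing 200 µM ATP added; fluorescence read every 0.4 s for 6 s. Inhibition taken from initial slope of quenching; mean ± S.E., n = 3.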

[4] = target: CFTR (cystic fibrosis transmembrane conductance regulator) (Homo sapiens, UniProt P13569); assay: Inhibition of wild type human CFTR expressed in FRT cells assessed as reduction in forskolin-induced chloride current at 10 uM after 20 mins by electrophysiological assay; assay type: cell-based; conditions: FRT cells expressing wild type human CFTR
Sequence of CFTR (cystic fibrosis transmembrane conductance regulator) (P13569 whole entry): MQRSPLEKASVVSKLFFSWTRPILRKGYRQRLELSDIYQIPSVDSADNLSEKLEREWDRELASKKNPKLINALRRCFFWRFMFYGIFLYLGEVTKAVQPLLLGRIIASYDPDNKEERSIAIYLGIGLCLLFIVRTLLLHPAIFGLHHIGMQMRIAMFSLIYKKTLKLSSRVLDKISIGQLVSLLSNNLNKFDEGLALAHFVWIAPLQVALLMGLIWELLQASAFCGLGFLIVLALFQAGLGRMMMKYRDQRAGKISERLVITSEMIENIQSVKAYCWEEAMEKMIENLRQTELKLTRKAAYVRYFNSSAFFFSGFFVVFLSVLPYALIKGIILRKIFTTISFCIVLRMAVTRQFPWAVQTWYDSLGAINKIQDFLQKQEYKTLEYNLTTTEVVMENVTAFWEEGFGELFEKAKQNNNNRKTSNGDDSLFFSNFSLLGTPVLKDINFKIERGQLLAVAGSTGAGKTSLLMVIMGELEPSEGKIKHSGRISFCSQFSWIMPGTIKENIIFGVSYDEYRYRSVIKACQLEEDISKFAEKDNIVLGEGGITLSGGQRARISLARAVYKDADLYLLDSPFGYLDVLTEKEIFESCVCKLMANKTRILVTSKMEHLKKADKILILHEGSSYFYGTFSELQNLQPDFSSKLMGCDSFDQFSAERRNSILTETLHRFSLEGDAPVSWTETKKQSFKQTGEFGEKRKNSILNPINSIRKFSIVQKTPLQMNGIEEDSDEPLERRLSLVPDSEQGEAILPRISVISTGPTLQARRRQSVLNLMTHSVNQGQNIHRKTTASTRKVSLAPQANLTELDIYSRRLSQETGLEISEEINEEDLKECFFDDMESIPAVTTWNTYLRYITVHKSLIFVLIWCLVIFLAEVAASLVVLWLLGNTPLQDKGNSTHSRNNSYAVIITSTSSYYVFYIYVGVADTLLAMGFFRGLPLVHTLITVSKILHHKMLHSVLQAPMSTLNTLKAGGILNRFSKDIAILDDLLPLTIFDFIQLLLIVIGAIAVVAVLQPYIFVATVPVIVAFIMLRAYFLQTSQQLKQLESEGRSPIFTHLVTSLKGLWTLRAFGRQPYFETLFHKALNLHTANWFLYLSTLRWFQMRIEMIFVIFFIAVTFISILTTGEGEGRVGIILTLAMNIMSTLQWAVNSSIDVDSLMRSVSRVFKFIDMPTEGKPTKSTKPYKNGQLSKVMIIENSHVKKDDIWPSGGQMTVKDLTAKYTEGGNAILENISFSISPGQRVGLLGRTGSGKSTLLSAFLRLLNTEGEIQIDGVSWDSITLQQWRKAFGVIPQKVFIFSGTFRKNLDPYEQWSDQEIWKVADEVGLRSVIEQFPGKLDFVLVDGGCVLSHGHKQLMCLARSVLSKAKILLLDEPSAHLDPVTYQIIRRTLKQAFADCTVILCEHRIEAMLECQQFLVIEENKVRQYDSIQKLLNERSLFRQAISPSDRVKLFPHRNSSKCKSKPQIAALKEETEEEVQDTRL
Procedure, shortened: (§1)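 Ussing chamber, FRT monolayers expressing ANO1, ANO2 or human WT-CFTR. Basolateral side permeabilised with amphotericin B (250 µg/mL) in HCO3⁻-buffered solution, pH 7.4; apical side half-Cl⁻ (65 mM NaCl replaced by gluconate). Run at 37 °C under 95% O2/5% CO2. Compound applied apically for 20 min, then ANO1/2 activated with 100 µM ATP or CFTR with 20 µM forskolin. Apical current recorded; n = 3–6.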

[5] = Half life in rat plasma at 5 uM by LC-MS/MS analysis; assay type: ADME, cell-free
Procedure, shortened: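 Compound at 5 µM final in rat plasma, shaken at 37 °C and sampled at 0, 30, 60, 120 and 240 min. Reaction stopped with three volumes of ice-cold acetonitrile and protein spun out. Supernatant analysed by LC-MS/MS on a C18 column with formic acid/water–ACN mobile phase. Percent parent remaining taken from peak areas; n = 3.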

[6] = target: T4, Anoctamin-1 (Homo sapiens) (UniProt Q5XXA6); assay: Inhibition of ANO1 (unknown origin) expressed in FRT cells assessed as reduction in ATP-induced chloride current after 20 mins by electrophysiological assay; assay type: cell-based
T4 sequence (whole entry): T1 sequence (Q5XXA6 whole entry)

[7] = target: Cystic fibrosis transmembrane conductance regulator (Homo sapiens, UniProt P13569); assay: Inhibition of wild type human CFTR expressed in FRT cells assessed as reduction in forskolin-induced chloride current at 30 to 100 uM after 20 mins by electrophysiological assay; assay type: cell-based; procedure, shortened: as §1
Sequence of Cystic fibrosis transmembrane conductance regulator (P13569 whole entry): as above

[8] = species on record: Homo sapiens; assay: Selectivity for ANO1 (unknown origin) over ANO2 (unknown origin)
[9] = species on record: Homo sapiens; assay: Selectivity for ANO1 (unknown origin) over wild type human CFTR
[10] = tested on: PC-3; assay: Cytotoxicity against human PC3 cells assessed as reduction in cell viability after 48 hrs by MTS assay; assay type: functional, cell-based
Procedure, shortened: (§2)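 PC3, MCF7 and BxPC3 cells grown in RPMI1640 with 10% FBS, plated and held 24 h in 2% FBS medium. At about 20% confluency, compound added at 0.01–30 µM for 48 h, with medium and compound replaced every 24 h. MTS reagent applied for 1 h and formazan absorbance read at 490 nm; mean ± S.E., n = 3.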

[11] = tested on: MCF7; assay: Cytotoxicity against human MCF7 cells assessed as reduction in cell viability after 48 hrs by MTS assay; assay type: functional, cell-based; procedure, shortened: as §2
[12] = tested on: BXPC-3; assay: Cytotoxicity against human BxPC3 cells assessed as reduction in cell viability after 48 hrs by MTS assay; assay type: functional, cell-based; procedure, shortened: as §2
[13] = tested on: PC-3; assay: Inhibition of ANO1 protein expression level in human PC3 cells at 3 to 10 uM after 24 hrs by Western blot analysis; assay type: functional, cell-based
Procedure, shortened: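 PC3 cells exposed to compound for 24 h and lysed in NP-40/deoxycholate buffer with protease and phosphatase inhibitors. Lysate cleared at 15000 g, resolved on 4–12% Tris-glycine gel and transferred to PVDF. Blocked in 4% milk/TBST, probed with anti-ANO1 (1:500) then anti-rabbit secondary (1:2000), and detected by ECL.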

[14] = tested on: PC-3; assay: Cytotoxicity against human PC3 cells assessed as reduction in cell viability at 10 uM after 48 hrs by MTS assay; assay type: functional, cell-based; procedure, shortened: as §2
[15] = tested on: MCF7; assay: Cytotoxicity against human MCF7 cells assessed as reduction in cell viability at 10 uM after 48 hrs by MTS assay; assay type: functional, cell-based; procedure, shortened: as §2
[16] = tested on: BXPC-3; assay: Cytotoxicity against human BxPC3 cells assessed as reduction in cell viability at 10 uM after 48 hrs by MTS assay; assay type: functional, cell-based; procedure, shortened: as §2

| SMILES | IC50 ([1]; read-out: IC50) [µM] | IC50 ([2]; read-out: IC50) [µM] | IC50 [2] | inhibition at 20 min [3] [%] | also measured |
| --- | --- | --- | --- | --- | --- |
| Cc1cc(Cl)ccc1OCc1nnc(-c2ccccc2C(F)(F)F)o1 | > 100 | > 100 |  |  |  |
| Cc1cc(Cl)ccc1OC(F)(F)C(=O)N/N=C/c1ccccc1OC(F)(F)F | > 100 | > 100 |  |  |  |
| Cc1cc(Cl)ccc1OCc1nnc(-c2ccccn2)o1 | > 100 |  | Not Active | < 20 |  |
| Cc1cc(Cl)ccc1OCC(=O)N/N=C/c1ccccc1F | 0.89 |  | Not Active | < 20 |  |
| Cc1cc(Cl)ccc1OCc1nnc(-c2cccc(F)c2)o1 | > 100 | > 100 |  |  |  |
| O=C(O)c1ccc(/C=C2/SC(=S)N(c3cccc(C(F)(F)F)c3)C2=O)cc1 |  |  |  |  | inhibition at 20 min, 10 µM [4]: 100% |
| COc1ccccc1/C=N/NC(=O)c1cc2cc(Cl)ccc2o1 | > 100 | > 100 |  |  |  |
| COc1ccccc1/C=N/NC(=O)COc1ccc(Cl)cc1C |  |  |  |  | half-life at 5 µM [5]: 32 min |
| C/C(=N\NC(=O)COc1ccc(Cl)cc1C)c1ccccc1OC(F)(F)F |  | > 100 |  |  |  |
| Cc1cc(Cl)ccc1OCC(=O)N/N=C/c1cccc(F)c1 | > 100 |  | Not Active | < 20 |  |
| Cc1cc(Cl)ccc1OCc1nnc(-c2cccc(OC(F)(F)F)c2)o1 | > 100 |  | Not Active | < 20 |  |
| Cc1cc(Cl)ccc1OC(C)C(=O)N/N=C/c1ccccc1OC(F)(F)F (configuration not stated) | > 100 |  | Not Active |  |  |
| COc1ccccc1-c1nnc(-c2cc3cc(Cl)ccc3o2)o1 | > 100 | > 100 |  |  |  |
| COc1cccc(-c2nnc(COc3ccc(Cl)cc3C)o2)c1 | > 100 | > 100 |  |  |  |
| COc1ccccc1CNNC(=O)COc1ccc(Cl)cc1C |  | > 100 |  |  |  |
| Cc1cc(Cl)ccc1OCC(=O)N/N=C/c1ccco1 |  |  | Not Active | < 20 |  |
| Cc1cc(Cl)ccc1OCC(=O)N/N=C/c1ccccn1 |  | > 100 |  |  |  |
| Cc1cc(Cl)ccc1OCC(=O)N/N=C/c1ccccc1C(F)(F)F |  |  | Not Active | < 20 |  |
| Cc1cc(Cl)ccc1OC(C)(C)C(=O)N/N=C/c1ccccc1OC(F)(F)F |  | > 100 |  |  | IC50 [1]: Not Active |
| COc1cccc(/C=N/NC(=O)COc2ccc(Cl)cc2C)c1 | > 100 |  | Not Active | < 20 |  |
| Cc1cc(Cl)ccc1OCc1nnc(-c2ccccc2F)o1 |  | > 100 |  |  |  |
| Cc1cc(Cl)ccc1OCC(=O)N/N=C/c1ccccc1OC(F)(F)F |  |  | Not Active | < 20 | inhibition [6]: Dose-dependent effect; inhibition (INH) [7]: Not Active; Selectivity ratio [8]: > 1000; Selectivity ratio [9]: > 1000; Activity [10]: Dose-dependent effect; Activity [11]: Dose-dependent effect; Activity [12]: Dose-dependent effect; inhibition [13]: Active; half-life at 5 µM [5]: 104 min |
| Cc1cc(Cl)ccc1OCc1nnc(-c2ccccc2OC(F)(F)F)o1 | > 100 |  | Not Active | < 20 |  |
| Cc1cc(Cl)ccc1OCC(=O)N/N=C/c1cccc(OC(F)(F)F)c1 | > 100 |  | Not Active | < 20 | Activity [14]: inactive; Activity [15]: inactive; Activity [16]: inactive |
| Cc1cc(Cl)ccc1OCc1nnc(-c2ccco2)o1 |  | > 100 |  |  |  |
